Experimental data as given in ChEMBL document CHEMBL3244179, “Potential inhibitors of S-adenosylmethionine-dependent methyltransferases. 7. Role of the ribosyl moiety in enzymatic binding of S-adenosyl-L-homocysteine and S-adenosyl-L-methionine” (J Med Chem, 1978).

What was measured:
[1] = target: T1, Catechol O-methyltransferase (Rattus norvegicus) (UniProt P22734); test: Inhibition of Sprague-Dawley rat liver COMT at 0.2 mM by radiochemical technique
T1 sequence (whole entry): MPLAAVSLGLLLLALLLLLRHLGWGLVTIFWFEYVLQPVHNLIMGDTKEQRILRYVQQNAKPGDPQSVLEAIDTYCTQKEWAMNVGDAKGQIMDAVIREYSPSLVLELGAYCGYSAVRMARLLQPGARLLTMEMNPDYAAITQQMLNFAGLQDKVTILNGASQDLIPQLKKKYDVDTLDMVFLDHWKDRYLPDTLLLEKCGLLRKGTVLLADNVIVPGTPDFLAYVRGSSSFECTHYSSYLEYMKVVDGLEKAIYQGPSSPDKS
How it was run: (§1)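 Rat liver COMT, purified by a published method, was tested with inhibitor at 0.2 or 2.0 mM, SAM-14CH3 (0.05 μCi, 1.0 mM final) and 3,4-dihydroxybenzoate (2.0 mM final) in buffer. Incubation was at 37 °C. Activity was measured radiochemically by extracting the radiolabeled methylated product.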

[2] = target: T2, Phenylethanolamine N-methyltransferase (Bos taurus) (UniProt P10938); test: Inhibition of bovine adrenal medulla PNMT at 0.2 mM by radiochemical technique
T2 sequence (whole entry): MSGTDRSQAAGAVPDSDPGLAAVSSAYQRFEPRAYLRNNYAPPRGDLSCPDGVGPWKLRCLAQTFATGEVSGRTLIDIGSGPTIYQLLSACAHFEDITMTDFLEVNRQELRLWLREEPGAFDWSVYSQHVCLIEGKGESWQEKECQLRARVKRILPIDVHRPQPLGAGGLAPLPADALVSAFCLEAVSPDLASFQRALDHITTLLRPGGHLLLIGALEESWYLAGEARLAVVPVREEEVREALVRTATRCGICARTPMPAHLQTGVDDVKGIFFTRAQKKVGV
How it was run: (§2)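 Bovine adrenal medulla PNMT, purified by a published method, was tested with inhibitor at 0.2 or 2.0 mM, SAM-14CH3 (0.05 μCi, 1.0 mM final) and DL-β-phenylethanolamine (1.0 mM final) in buffer. Incubation was at 37 °C. Activity was measured radiochemically by extracting the labeled product.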

[3] = target: Histamine N-methyltransferase (Cavia porcellus) (UniProt Q9EST2); test: Inhibition of guinea pig HMT at 0.2 mM by radiochemical technique
Sequence of Histamine N-methyltransferase (Cavia porcellus) (Q9EST2 whole entry): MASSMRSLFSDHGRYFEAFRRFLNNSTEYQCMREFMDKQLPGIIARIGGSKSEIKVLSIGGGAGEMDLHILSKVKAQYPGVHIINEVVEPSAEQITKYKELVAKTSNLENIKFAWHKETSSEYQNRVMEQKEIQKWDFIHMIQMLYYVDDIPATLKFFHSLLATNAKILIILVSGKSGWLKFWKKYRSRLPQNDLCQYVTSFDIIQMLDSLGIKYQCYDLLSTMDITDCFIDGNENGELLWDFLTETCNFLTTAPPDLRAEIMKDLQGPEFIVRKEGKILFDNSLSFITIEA
How it was run: (§3)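 HMT from guinea pig brain, purified by a published method, was tested with inhibitor at 0.2 or 2.0 mM, SAM-14CH3 (0.05 μCi, 1.0 mM final) and histamine (1.0 mM final) in buffer. Incubation was at 37 °C. Activity was measured radiochemically by extracting the radiolabeled product.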

[4] = target: T3, Acetylserotonin O-methyltransferase (Bos taurus) (UniProt P10950); test: Inhibition of bovine pineal gland HIOMT at 0.2 mM by radiochemical technique
T3 sequence (whole entry): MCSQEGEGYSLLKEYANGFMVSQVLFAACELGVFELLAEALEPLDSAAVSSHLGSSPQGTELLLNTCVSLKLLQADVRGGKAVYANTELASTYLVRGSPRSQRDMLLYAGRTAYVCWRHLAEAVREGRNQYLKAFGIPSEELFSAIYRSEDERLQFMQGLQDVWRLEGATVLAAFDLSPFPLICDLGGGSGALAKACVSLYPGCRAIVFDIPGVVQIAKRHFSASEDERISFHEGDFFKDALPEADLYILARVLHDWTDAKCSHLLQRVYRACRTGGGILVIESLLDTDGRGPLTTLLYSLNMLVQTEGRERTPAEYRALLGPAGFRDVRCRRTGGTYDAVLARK
How it was run: (§4)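 Bovine pineal gland HIOMT, purified by a published method, was tested with inhibitor at 0.2 or 2.0 mM, SAM-14CH3 (0.05 μCi, 1.0 mM final) and N-acetylserotonin (1.0 mM final) in buffer. Incubation was at 37 °C. Product formation was read radiochemically after extraction of the labeled product.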

[5] = target: T1, Catechol O-methyltransferase (Rattus norvegicus); test: Inhibition of Sprague-Dawley rat liver COMT at 2 mM by radiochemical technique; how it was run: as §1
[6] = target: T2, Phenylethanolamine N-methyltransferase (Bos taurus); test: Inhibition of bovine adrenal medulla PNMT at 2 mM by radiochemical technique; how it was run: as §2
[7] = target: Histamine N-methyltransferase (Cavia porcellus) (UniProt Q9EST2); test: Inhibition of guinea pig HMT at 2 mM by radiochemical technique; how it was run: as §3
[8] = target: T3, Acetylserotonin O-methyltransferase (Bos taurus); test: Inhibition of bovine pineal gland HIOMT at 2 mM by radiochemical technique; how it was run: as §4
[9] = Retardation factor, Rf of the compound on silica gel GF containing 5% Na2HPO4 by chromatography; assay type: physicochemical
How it was run: (§5)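 TLC plates carried a 250 μm silica gel GF layer. Spots were located visually under UV light, and with ninhydrin for amine-containing compounds.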

[10] = Retardation factor, Rf of the compound on silica gel GF containing EtOH-HOAc-H2O (20:2:2)/0.1 M phosphate buffer at 7.4 by chromatography; assay type: physicochemical; conditions: pH 7.4; how it was run: as §5
[11] = target: T1, Catechol O-methyltransferase (Rattus norvegicus); test: Inhibition of Sprague-Dawley rat liver COMT at 0.4 mM by radiochemical technique
[12] = target: T2, Phenylethanolamine N-methyltransferase (Bos taurus); test: Inhibition of bovine adrenal medulla PNMT at 0.4 mM by radiochemical technique
[13] = target: Histamine N-methyltransferase (Cavia porcellus) (UniProt Q9EST2); test: Inhibition of guinea pig HMT at 0.4 mM by radiochemical technique
[14] = target: T3, Acetylserotonin O-methyltransferase (Bos taurus); test: Inhibition of bovine pineal gland HIOMT at 0.4 mM by radiochemical technique
[15] = target: T1, Catechol O-methyltransferase (Rattus norvegicus); test: Inhibition of Sprague-Dawley rat liver COMT at 1 mM by radiochemical technique
[16] = target: T2, Phenylethanolamine N-methyltransferase (Bos taurus); test: Inhibition of bovine adrenal medulla PNMT at 1 mM by radiochemical technique
[17] = target: Histamine N-methyltransferase (Cavia porcellus) (UniProt Q9EST2); test: Inhibition of guinea pig HMT at 1 mM by radiochemical technique
[18] = target: T3, Acetylserotonin O-methyltransferase (Bos taurus); test: Inhibition of bovine pineal gland HIOMT at 1 mM by radiochemical technique

Row | SMILES | inhibition [1] [%] | inhibition [2] [%] | inhibition [3] [%] | inhibition [4] [%] | inhibition [5] [%] | inhibition [6] [%] | inhibition [7] [%] | inhibition [8] [%] | Rf [9] | Rf [10] | inhibition [11] [%] | inhibition [12] [%] | inhibition [13] [%] | inhibition [14] [%] | inhibition [15] [%] | inhibition [16] [%] | inhibition [17] [%] | inhibition [18] [%]
1 | Nc1ncnc2c1ncn2[C@@H](CO)O[C@@H](CO)C[S+]([O-])CC[C@@H](N)C(=O)O (some centres undefined) | 5 | 9 | 0 | 7 | 22 | 17 | 0 | 16 | 0.6 | 0.74 |  |  |  |  |  |  |  | 
2 | Nc1ncnc2c1ncn2[C@@H]1O[C@H](C[S+]([O-])CC[C@@H](N)C(=O)O)[C@@H](O)[C@H]1O (some centres undefined) | 14 | 10 | 0 | 0 | 42 | 22 | 9 | 0 | 0.72 | 0.74 |  |  |  |  |  |  |  | 
3 | Nc1nnnc2c1ncn2[C@@H]1O[C@H](CSCCC(N)C(=O)O)[C@@H](O)[C@H]1O (single isomer, unassigned) |  |  |  |  |  |  |  |  | 0.7 | 0.79 | 3 | 38 | 0 | 23 | 6 | 58 | 8 | 39
4 | Nc1ncnc2c1ncn2[C@@H](CO)O[C@@H](CO)CSC[C@@H](N)C(=O)O | 0 | 10 | 0 | 0 | 12 | 15 | 3 | 0 | 0.63 | 0.75 |  |  |  |  |  |  |  | 
5 | Nc1ncnc2c1ncn2[C@@H](CO)O[C@@H](CO)CSCC[C@@H](N)C(=O)O | 0 | 8 | 0 | 9 | 26 | 16 | 19 | 26 | 0.65 | 0.72 |  |  |  |  |  |  |  | 
6 | C[S+](CC[C@H](N)C(=O)[O-])C[C@H]1O[C@@H](n2cnc3c(N)ncnc32)[C@H](O)[C@@H]1O (some centres undefined) [ADEMETIONINE] |  |  |  |  |  |  |  |  | 0.34 | 0.2 |  |  |  |  |  |  |  | 
7 | Nc1ncnc2c1ncn2[C@@H]1O[C@H](CSCC(N)C(=O)O)[C@@H](O)[C@H]1O (single isomer, unassigned) | 0 | 11 | 14 | 12 | 5 | 27 | 43 | 33 | 0.74 | 0.79 |  |  |  |  |  |  |  | 
8 | Nc1ncnc2c1nnn2[C@@H]1O[C@H](CSCCC(N)C(=O)O)[C@@H](O)[C@H]1O (single isomer, unassigned) |  |  |  | 49 |  |  |  | 89 | 0.71 | 0.72 |  |  |  |  |  |  |  | 
9 | C[S+](CC[C@@H](N)C(=O)O)C[C@H](CO)O[C@H](CO)n1cnc2c(N)ncnc21 (some centres undefined) | 7 | 1 | 0 | 0 | 14 | 21 | 0 | 8 | 0.46 | 0.11 |  |  |  |  |  |  |  | 

Results, then the compound that gave them:

Row | inhibition [1] [%] | inhibition [2] [%] | inhibition [3] [%] | inhibition [4] [%] | inhibition [5] [%] | inhibition [6] [%] | inhibition [7] [%] | inhibition [8] [%] | Rf [9] | Rf [10] | inhibition [11] [%] | inhibition [12] [%] | inhibition [13] [%] | inhibition [14] [%] | inhibition [15] [%] | inhibition [16] [%] | inhibition [17] [%] | inhibition [18] [%] | SMILES
10 | 5 | 14 | 73 | 1 | 22 | 32 | 99 | 6 |  |  |  |  |  |  |  |  |  |  | Nc1ncnc2c1ncn2[C@@H]1O[C@H](CSCCC(N)C(=O)O)[C@@H](O)[C@H]1O (single isomer, unassigned)
11 | 2 | 0 | 0 | 0 | 25 | 0 | 0 | 6 | 0.65 | 0.72 |  |  |  |  |  |  |  |  | Nc1ncnc2c1ncn2[C@@H](CO)O[C@@H](CO)CSCC[C@H](N)C(=O)O
12 | 0 | 0 | 0 | 12 | 17 | 10 | 0 | 31 | 0.69 | 0.58 |  |  |  |  |  |  |  |  | Nc1ncnc2c1nnn2[C@@H](CO)O[C@@H](CO)CSCC[C@@H](N)C(=O)O
13 | 4 | 0 | 0 | 18 | 5 | 15 | 0 | 25 | 0.69 | 0.66 |  |  |  |  |  |  |  |  | Nc1nnnc2c1ncn2[C@@H](CO)O[C@@H](CO)CSCC[C@@H](N)C(=O)O
14 | 39 | 49 | 40 | 71 | 87 | 92 | 89 | 94 | 0.73 | 0.73 |  |  |  |  |  |  |  |  | Nc1ncnc2c1ncn2[C@@H]1O[C@H](CSCC[C@H](N)C(=O)O)[C@@H](O)[C@H]1O [S-ADENOSYLHOMOCYSTEINE]
